How the values were obtained:
[1] = target: T1, Adrenergic receptor alpha-1 (Rattus norvegicus, UniProt P15823+P23944+P43140); assay: Binding affinity against Alpha-1 adrenergic receptor, activity is expressed as IC50 values; assay type: protein assay
T1 sequence (P15823 whole entry): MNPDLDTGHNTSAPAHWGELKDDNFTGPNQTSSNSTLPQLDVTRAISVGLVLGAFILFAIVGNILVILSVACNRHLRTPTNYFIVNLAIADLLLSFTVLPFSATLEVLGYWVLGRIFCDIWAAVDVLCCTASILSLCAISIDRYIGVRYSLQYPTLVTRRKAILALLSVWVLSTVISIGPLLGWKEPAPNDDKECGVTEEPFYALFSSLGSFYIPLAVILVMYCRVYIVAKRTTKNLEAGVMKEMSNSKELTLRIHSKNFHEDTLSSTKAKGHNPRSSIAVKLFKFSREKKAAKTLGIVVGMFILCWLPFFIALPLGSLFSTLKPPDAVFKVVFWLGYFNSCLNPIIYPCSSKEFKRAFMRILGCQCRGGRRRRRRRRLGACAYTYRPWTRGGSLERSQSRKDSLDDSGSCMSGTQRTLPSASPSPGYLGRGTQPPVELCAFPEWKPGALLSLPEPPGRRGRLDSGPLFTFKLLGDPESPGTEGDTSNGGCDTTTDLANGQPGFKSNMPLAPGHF
T1 sequence (P23944 whole entry): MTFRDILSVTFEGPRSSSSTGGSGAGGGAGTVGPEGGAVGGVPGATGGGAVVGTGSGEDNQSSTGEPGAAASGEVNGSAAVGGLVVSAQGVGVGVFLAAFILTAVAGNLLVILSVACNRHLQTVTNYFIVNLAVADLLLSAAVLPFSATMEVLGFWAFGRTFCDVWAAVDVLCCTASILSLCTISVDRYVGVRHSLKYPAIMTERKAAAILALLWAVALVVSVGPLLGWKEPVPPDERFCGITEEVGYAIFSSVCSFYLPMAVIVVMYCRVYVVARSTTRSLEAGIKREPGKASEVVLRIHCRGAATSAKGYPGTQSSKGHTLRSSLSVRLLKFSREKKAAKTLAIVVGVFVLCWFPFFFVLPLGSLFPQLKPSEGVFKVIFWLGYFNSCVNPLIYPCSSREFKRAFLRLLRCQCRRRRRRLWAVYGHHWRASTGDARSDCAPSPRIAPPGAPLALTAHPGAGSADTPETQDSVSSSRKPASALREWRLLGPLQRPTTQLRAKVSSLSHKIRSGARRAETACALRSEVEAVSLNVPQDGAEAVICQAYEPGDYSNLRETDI
T1 sequence (P43140 whole entry): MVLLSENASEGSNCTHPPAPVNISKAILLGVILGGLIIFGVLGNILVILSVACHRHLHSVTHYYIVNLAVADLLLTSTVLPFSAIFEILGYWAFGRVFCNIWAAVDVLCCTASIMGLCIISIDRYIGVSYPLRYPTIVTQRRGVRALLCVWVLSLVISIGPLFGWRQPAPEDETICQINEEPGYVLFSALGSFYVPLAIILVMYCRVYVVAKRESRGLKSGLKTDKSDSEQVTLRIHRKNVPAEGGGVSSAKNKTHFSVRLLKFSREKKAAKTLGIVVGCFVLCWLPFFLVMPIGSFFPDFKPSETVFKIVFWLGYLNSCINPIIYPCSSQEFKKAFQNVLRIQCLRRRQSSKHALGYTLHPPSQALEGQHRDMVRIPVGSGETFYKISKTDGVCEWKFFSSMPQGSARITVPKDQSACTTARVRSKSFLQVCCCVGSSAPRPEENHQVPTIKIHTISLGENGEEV

Mus musculus = species on record: Mus musculus; assay: Antagonism of methyl phenidate-induced gnawing behavior in mice; assay type: functional
Outline: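 Test compound given ip (or sc) 2 h before methyl phenidate (60 mg/kg); mice housed in pairs on corrugated cardboard in gnawing cages, 5–9 pairs per dose.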

Rattus norvegicus [2] = species on record: Rattus norvegicus; assay: Cataleptogenic effect in rats; assay type: functional
Outline: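 Rats scored on a vertical wire grid hourly 1–6 h after dosing; catalepsy counted when immobility lasted at least 15 s.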

D(2) dopamine receptor = D(2) dopamine receptor (Rattus norvegicus, UniProt P61169); assay: Binding affinity against dopamine receptor D2
D(1A) dopamine receptor [3] = target: T2, D(1A) dopamine receptor (Rattus norvegicus, UniProt P18901); assay: The compound was tested for the binding affinity against Dopamine receptor D1 activity is expressed as IC50 values.
Outline: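 [3H]SCH 23390 displaced from rat striatal membrane preparations; IC50 read from log-concentration–effect curves, two complete curves of five test concentrations run in triplicate over three decades.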

[4] = target: 5-hydroxytryptamine receptor 2A (Rattus norvegicus, UniProt P14842); assay: Binding affinity for 5-hydroxytryptamine 2A receptor, activity is expressed as IC50 values.
Rattus norvegicus [5] = species on record: Rattus norvegicus; assay: In vitro inhibition of [3H]5-HT uptake in rat brain (minus pons, medulla oblongata and cerebellum) homogenates.; assay type: functional
Rattus norvegicus [6] = species on record: Rattus norvegicus; assay: In vitro inhibition of [3H]NE uptake in rat occipital lobe (plus temporal cortex) homogenates.; assay type: functional
Rattus norvegicus [7] = species on record: Rattus norvegicus; assay: In vitro inhibition of [3H]dopamine uptake in rat corpus striatum homogenates.; assay type: functional
D(1A) dopamine receptor [8] = target: T2, D(1A) dopamine receptor; assay: Binding affinity for dopamine receptor D1, activity is expressed as IC50 values.
[9] = Rattus norvegicus, read-out: ED50

T2 sequence (P18901 whole entry): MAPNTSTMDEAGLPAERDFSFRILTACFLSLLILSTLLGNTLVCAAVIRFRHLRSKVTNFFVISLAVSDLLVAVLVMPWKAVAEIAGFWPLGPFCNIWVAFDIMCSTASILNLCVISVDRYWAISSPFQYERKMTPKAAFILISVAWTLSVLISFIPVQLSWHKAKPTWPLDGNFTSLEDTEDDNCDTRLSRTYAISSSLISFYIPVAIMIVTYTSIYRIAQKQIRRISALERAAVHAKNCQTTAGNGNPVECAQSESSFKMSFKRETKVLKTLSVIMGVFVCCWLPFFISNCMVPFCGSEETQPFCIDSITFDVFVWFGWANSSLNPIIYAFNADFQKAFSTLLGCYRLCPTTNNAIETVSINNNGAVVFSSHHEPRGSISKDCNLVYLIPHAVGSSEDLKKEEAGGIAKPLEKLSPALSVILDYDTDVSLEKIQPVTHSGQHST
Sequence of D(2) dopamine receptor (P61169 whole entry): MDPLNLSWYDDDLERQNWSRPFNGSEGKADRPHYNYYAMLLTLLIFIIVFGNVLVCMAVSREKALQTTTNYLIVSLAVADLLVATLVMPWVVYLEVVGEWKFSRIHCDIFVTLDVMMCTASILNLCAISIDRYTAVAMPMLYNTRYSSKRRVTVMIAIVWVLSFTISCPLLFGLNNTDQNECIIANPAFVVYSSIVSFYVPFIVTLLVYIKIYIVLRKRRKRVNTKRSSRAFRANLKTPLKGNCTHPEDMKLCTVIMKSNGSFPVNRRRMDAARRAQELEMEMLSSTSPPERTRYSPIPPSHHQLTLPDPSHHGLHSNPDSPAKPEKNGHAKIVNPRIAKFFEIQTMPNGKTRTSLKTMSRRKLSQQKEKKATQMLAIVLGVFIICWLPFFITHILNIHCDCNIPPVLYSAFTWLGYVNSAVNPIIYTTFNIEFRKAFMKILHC
Sequence of 5-hydroxytryptamine receptor 2A (P14842 whole entry): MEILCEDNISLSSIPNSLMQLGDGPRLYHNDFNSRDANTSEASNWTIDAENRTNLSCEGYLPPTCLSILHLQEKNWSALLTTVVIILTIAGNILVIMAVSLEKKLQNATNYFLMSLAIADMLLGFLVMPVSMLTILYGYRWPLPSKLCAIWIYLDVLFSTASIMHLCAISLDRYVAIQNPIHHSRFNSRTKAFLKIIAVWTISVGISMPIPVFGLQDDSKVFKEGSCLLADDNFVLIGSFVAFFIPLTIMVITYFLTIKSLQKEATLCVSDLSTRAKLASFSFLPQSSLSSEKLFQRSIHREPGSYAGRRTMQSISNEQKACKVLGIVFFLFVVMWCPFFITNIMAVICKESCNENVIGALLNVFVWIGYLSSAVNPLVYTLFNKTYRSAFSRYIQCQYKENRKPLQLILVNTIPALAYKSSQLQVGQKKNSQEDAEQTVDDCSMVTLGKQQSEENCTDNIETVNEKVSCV

| SMILES | IC50 [1] [nM] | ED50 (Mus musculus; Mus musculus, read-out: ED50) [µmol/kg] | ED50 (Rattus norvegicus [2]; [9]) [µmol/kg] | IC50 (D(2) dopamine receptor) [nM] | IC50 (D(1A) dopamine receptor [3]) [nM] | IC50 [4] [nM] | IC50 (Rattus norvegicus [5]; Rattus norvegicus) [nM] | IC50 (Rattus norvegicus [6]) [nM] | IC50 (Rattus norvegicus [7]) [nM] | IC50 (D(1A) dopamine receptor [8]) [nM] | ED50 (Mus musculus) [µM/kg] | ED50 (Rattus norvegicus [2]) [µM/kg] | IC50 (Rattus norvegicus [5]) [nM] |
| --- | --- | --- | --- | --- | --- | --- | --- | --- | --- | --- | --- | --- | --- |
| CN1CCN(C2CC(c3ccsc3)c3ccc(Cl)cc32)CC1(C)C (stereo unspecified) | 14 | 1.3 | 44 | – | – | – | – | – | – | – | – | – | – |
| CN1CCN(C2CC(c3ccc(F)cc3)c3cc(Cl)ccc32)CC1(C)C (stereo unspecified) | 94 | > 110 | – | – | – | – | – | – | – | – | – | – | – |
| CN1CCN(C2CC(c3ccc(F)cc3)c3cccc(F)c32)CC1(C)C (stereo unspecified) | 15 | 6.9 | > 90 | – | – | – | – | – | – | – | – | – | – |
| CN1CCN(C2CC(c3ccccc3)c3ccccc32)CC1 (stereo unspecified) | – | – | – | 690 | 480 | – | – | – | – | – | – | – | – |
| OCCN1CCN(C2CC(c3ccc(F)cc3)c3ccc(Cl)cc32)CC1 (stereo unspecified) | – | – | – | – | 8.3 | – | – | – | – | – | – | – | – |
| OCCN1CCN(C2CC(c3ccc(F)cc3)c3cc(Cl)ccc32)CC1 (stereo unspecified) | – | – | – | – | 1800 | – | – | – | – | – | – | – | – |
| OCCN1CCN(C2CC(c3ccc(F)cc3)c3c(Cl)cccc32)CC1 (stereo unspecified) | – | – | – | – | 2000 | – | – | – | – | – | – | – | – |
| CN1CCN(C2CC(c3ccc(F)cc3)c3ccccc32)CC1(C)C (single isomer, unassigned; (+)) | – | – | – | 4900 | – | 650 | 5200 | 76 | 25 | 250 | – | – | – |
| CN1CCN(C2CC(c3ccccc3)c3ccc(Cl)cc32)CC1(C)C (single isomer, unassigned; (-)) | 10 | – | – | 9.5 | – | 4.4 | – | 1700 | 390 | 1.1 | 8.8 | >85 | 4000 |
| CC1(C)CN(C2CC(c3ccsc3)c3ccc(Cl)cc32)CCN1 (single isomer, unassigned; (-)) | 25 | 11 | > 49 | 7.1 | – | 1.9 | – | 4000 | 2700 | 0.84 | – | – | 4500 |
| CN1CCN(C2CC(c3ccccc3)c3ccc(Cl)cc32)CC1(C)C (stereo in doubt; 38) | 23 | – | > 76 | – | – | – | – | – | – | – | 24 | – | – |
| CN1CCN(C2CC(c3ccc(F)cc3)c3ccc(F)cc32)CC1(C)C (stereo in doubt; 40) | 12 | – | – | – | – | – | – | – | – | – | 2.1 | >68 | – |
| CC1(C)CN(C2CC(c3ccc(F)cc3)c3ccc(Cl)cc32)CCN1 (stereo in doubt; 41) | 39 | 6.7 | > 48 | – | – | – | – | – | – | – | – | – | – |
| CN1CCN(C2CC(c3ccccc3)c3ccc(Cl)cc32)CC1(C)C (stereo in doubt; (+)-38) | – | – | – | 260 | – | 68 | 5300 | 26 | 7.5 | 15 | – | – | – |
| CN1CCN(C2CC(c3ccc(F)cc3)c3ccc(F)cc32)CC1(C)C (stereo in doubt; (+)-40) | – | – | – | 1500 | – | 360 | – | 20 | 7.1 | 88 | – | – | 3700 |
| CC1(C)CN(C2CC(c3ccsc3)c3ccc(Cl)cc32)CCN1 (stereo in doubt; (+)-54) | – | – | – | 6700 | – | 1100 | – | 73 | 27 | 440 | – | – | 2000 |
| CN1CCN(C2CC(c3ccc(F)cc3)c3ccccc32)CC1(C)C (stereo in doubt; (-)-39) | 4.4 | – | – | 12 | – | 2.9 | – | 17000 | 5200 | 2.5 | 7.2 | >44 | 10000 |
| CN1CCN(C2CC(c3ccc(F)cc3)c3ccc(F)cc32)CC1(C)C (stereo in doubt; (-)-40) | 4.7 | – | 42 | 6.8 | – | 1.9 | – | > 10000 | 4000 | 0.71 | 1 | – | 12000 |
| CC1(C)CN(C2CC(c3ccc(F)cc3)c3ccc(Cl)cc32)CCN1 (stereo in doubt; (-)-41) | 12 | – | – | 9 | – | 3.7 | – | 2200 | 400 | 1.1 | 5.6 | >84 | 1800 |
